Target: T1, Polyunsaturated fatty acid 5-lipoxygenase (Rattus norvegicus, UniProt P12527)
T1 sequence (P12527 whole entry): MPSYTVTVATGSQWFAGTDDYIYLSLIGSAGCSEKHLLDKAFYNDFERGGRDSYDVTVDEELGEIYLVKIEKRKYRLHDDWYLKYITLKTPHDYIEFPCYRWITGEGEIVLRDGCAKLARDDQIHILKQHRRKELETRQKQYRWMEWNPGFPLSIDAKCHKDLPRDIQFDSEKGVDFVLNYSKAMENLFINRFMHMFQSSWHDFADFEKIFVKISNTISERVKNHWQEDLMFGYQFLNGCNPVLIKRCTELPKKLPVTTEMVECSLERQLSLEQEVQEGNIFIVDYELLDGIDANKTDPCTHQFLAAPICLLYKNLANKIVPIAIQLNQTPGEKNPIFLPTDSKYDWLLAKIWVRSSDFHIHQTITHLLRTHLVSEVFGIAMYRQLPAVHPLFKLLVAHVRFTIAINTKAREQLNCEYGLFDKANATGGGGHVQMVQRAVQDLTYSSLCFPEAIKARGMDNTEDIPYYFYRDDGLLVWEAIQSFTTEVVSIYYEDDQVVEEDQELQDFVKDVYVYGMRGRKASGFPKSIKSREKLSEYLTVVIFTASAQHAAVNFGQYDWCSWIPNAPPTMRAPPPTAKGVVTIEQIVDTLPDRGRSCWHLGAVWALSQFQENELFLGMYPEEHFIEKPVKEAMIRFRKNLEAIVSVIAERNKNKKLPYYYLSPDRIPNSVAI
Assay: Ability to inhibit 5-lipoxygenase in rat basophilic leukemia cells.
Assay type: cell-based, RBL-1
Procedure, shortened: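 Enzyme: RBL cell sonicate high-speed supernatant, 25–50% ammonium sulfate cut, desalted on Sephadex G-25 (68 μg protein). Compound in ethanol preincubated 5 min with enzyme. Reaction started with 25 μM [1-14C]arachidonic acid, 30 °C for 5 min in 50 mM potassium phosphate pH 7.4 with 2 mM ATP and 2 mM CaCl2. Radio-TLC of 5-HPETE; IC50 from concentration series.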

IC50 [nM] | SMILES
18 | CCCCCCCCCCOc1c(OC)c(OC)cc2oc(-c3ccc(O)c(O)c3)cc(=O)c12
52 | CCCCOc1c(OC)cc2oc(-c3ccc(O)c(O)c3)cc(=O)c2c1OC
33 | CCCCCCCCCCCCOc1cc(OC)c2c(=O)cc(-c3ccc(O)c(O)c3)oc2c1OC
140 | CCCCCCCCCCCCOc1cc2oc(-c3ccc(O)c(O)c3)cc(=O)c2c(O)c1OC
17 | CCCCCCCCCCOc1c(OC)cc2oc(-c3ccc(O)c(O)c3)cc(=O)c2c1OC
42 | CCCCCCCCOc1c(OC)cc2oc(-c3ccc(OC(C)=O)c(OC(C)=O)c3)cc(=O)c2c1OC
16 | COc1cc2oc(-c3ccc(O)c(O)c3)cc(=O)c2c(OCCC(C)C)c1OC
100 | CCCCOc1c(OC)cc2oc(-c3ccc(OC(C)=O)c(OC(C)=O)c3)cc(=O)c2c1OC
30 | CCCCCCCCCCOc1c(OC)cc2oc(-c3ccc(OC(C)=O)c(OC(C)=O)c3)cc(=O)c2c1OC
10000 | CCCCCCCCCCCCCCOc1c(OC)cc2oc(-c3ccc(O)c(O)c3)cc(=O)c2c1O
10000 | CCCCCCCCCCCCCCCCCCOc1c(OC)cc2oc(-c3ccc(O)c(O)c3)cc(=O)c2c1O
140 | CCCCCCCCCCCCCCCCOc1c(OC)c(OC)cc2oc(-c3ccc(O)c(O)c3)cc(=O)c12
70 | CCCCCCCCCCCCCCOc1c(OC)cc2oc(-c3ccc(O)c(O)c3)cc(=O)c2c1OC
100 | CCCCCCCCCCCCOc1cc2oc(-c3ccc(O)c(O)c3)cc(=O)c2c(OC)c1OC
26 | CCCCCCCCCCCCOc1c(OC)cc2oc(-c3ccc(O)c(O)c3)cc(=O)c2c1O
26 | COc1cc2oc(-c3ccc(O)c(O)c3)cc(=O)c2c(OC)c1OCCC(C)C
50 | CCCCCCOc1c(OC)cc2oc(-c3ccc(OC(C)=O)c(OC(C)=O)c3)cc(=O)c2c1OC
19 | CCCCCCCCOc1c(OC)c(OC)cc2oc(-c3ccc(O)c(O)c3)cc(=O)c12
15 | CCCCCCOc1c(OC)c(OC)cc2oc(-c3ccc(O)c(O)c3)cc(=O)c12
22 | CCCCCCCCCCCCOc1cc(OC)c(OC)c2oc(-c3ccc(O)c(O)c3)cc(=O)c12
9000 | CCCCCCCCCCCCCCCCCCOc1c(OC)c(OC)cc2oc(-c3ccc(O)c(O)c3)cc(=O)c12
1000 | COc1cc2oc(-c3ccc(OC(C)=O)c(OC(C)=O)c3)cc(=O)c2c(OC)c1OC
110 | CCCCCCCCCCCCOc1c(OC)cc(OC)c2c(=O)cc(-c3ccc(O)c(O)c3)oc12
430 | COc1cc(OC)c2c(=O)cc(-c3ccc(O)c(O)c3)oc2c1OC
20 | CCCCCCOc1c(OC)cc2oc(-c3ccc(O)c(O)c3)cc(=O)c2c1O
15 | CCCCOc1c(OC)cc2oc(-c3ccc(O)c(O)c3)cc(=O)c2c1O

IC50 [nM] | SMILES
11 | CCCCCCCCCCOc1c(OC)cc2oc(-c3ccc(O)c(O)c3)cc(=O)c2c1O
9 | COc1cc2oc(-c3ccc(O)c(O)c3)cc(=O)c2c(O)c1OCCC(C)C
75 | CCCCCCCCCCCCOc1c(OC)cc2oc(-c3ccc(OC(C)=O)c(OC(C)=O)c3)cc(=O)c2c1OC
28 | CCCCCCCCCCCCCCOc1c(OC)c(OC)cc2oc(-c3ccc(O)c(O)c3)cc(=O)c12
22 | CCCCCOc1c(OC)cc2oc(-c3ccc(O)c(O)c3)cc(=O)c2c1O
240 | COc1cc2oc(-c3ccc(O)c(O)c3)cc(=O)c2c(OC)c1OC
10000 | CCCCCCCCCCCCCCCCCCOc1c(OC)cc2oc(-c3ccc(O)c(O)c3)cc(=O)c2c1OC
32 | CCCCCOc1c(OC)c(OC)cc2oc(-c3ccc(O)c(O)c3)cc(=O)c12
11 | CCCCCCCCOc1c(OC)cc2oc(-c3ccc(O)c(O)c3)cc(=O)c2c1O
110 | CCCCCCCCCCCCOc1c(OC)cc(O)c2c(=O)cc(-c3ccc(O)c(O)c3)oc12
45 | CCCCOc1c(OC)c(OC)cc2oc(-c3ccc(O)c(O)c3)cc(=O)c12
35 | CCCCCOc1c(OC)cc2oc(-c3ccc(O)c(O)c3)cc(=O)c2c1OC
10000 | CCCCCCCCCCCCCCCCCCOc1c(OC)cc2oc(-c3ccc(OC(C)=O)c(OC(C)=O)c3)cc(=O)c2c1OC
14 | CCCCCCOc1c(OC)cc2oc(-c3ccc(O)c(O)c3)cc(=O)c2c1OC
1500 | CCCCCCCCCCCCCCCCOc1c(OC)cc2oc(-c3ccc(O)c(O)c3)cc(=O)c2c1OC
18 | CCCCCCCCCCCCOc1c(OC)c(OC)cc2oc(-c3ccc(O)c(O)c3)cc(=O)c12
28 | CCCCCOc1c(OC)cc2oc(-c3ccc(OC(C)=O)c(OC(C)=O)c3)cc(=O)c2c1OC
10000 | CCCCCCCCCCCCCCCCOc1c(OC)cc2oc(-c3ccc(O)c(O)c3)cc(=O)c2c1O
30 | CCCCCCCCCCCCOc1c(OC)cc2oc(-c3ccc(O)c(O)c3)cc(=O)c2c1OC
10000 | CCCCCCCCCCCCCCOc1c(OC)cc2oc(-c3ccc(OC(C)=O)c(OC(C)=O)c3)cc(=O)c2c1OC
10000 | CCCCCCCCCCCCCCCCOc1c(OC)cc2oc(-c3ccc(OC(C)=O)c(OC(C)=O)c3)cc(=O)c2c1OC
180 | CCCCCCCCCCCCOc1cc(O)c2c(=O)cc(-c3ccc(O)c(O)c3)oc2c1OC
110 | COc1cc(O)c2c(=O)cc(-c3ccc(O)c(O)c3)oc2c1OC
22 | CCCCCCCCOc1c(OC)cc2oc(-c3ccc(O)c(O)c3)cc(=O)c2c1OC
95 | COc1cc2oc(-c3ccc(O)c(O)c3)cc(=O)c2c(O)c1OC [CIRSILIOL]

— ChEMBL document CHEMBL1123544, “Syntheses of 5,6,7- and 5,7,8-trioxygenated 3',4'-dihydroxyflavones having alkoxy groups and their inhibitory activities against arachidonate 5-lipoxygenase” (J Med Chem, 1986)
